This is an account of results in ChEMBL document CHEMBL3611971, “Multifunctional novel Diallyl disulfide (DADS) derivatives with β-amyloid-reducing, cholinergic, antioxidant and metal chelating properties for the treatment of Alzheimer's disease” (Bioorg Med Chem, 2015).

One series concerns the target Cholinesterase (Equus caballus, UniProt P81908). The series can be described thus: Inhibition of equine serum BuChE using DTNB as substrate incubated for 5 mins prior to substrate addition measured after 2 mins by Ellman's method. (In general: DTNB colorimetry detects thiols as they appear.)
The next series addresses Acetylcholinesterase (Electrophorus electricus, UniProt O42275). The series can be described thus: Inhibition of electric eel AChE using DTNB as substrate incubated for 5 mins prior to substrate addition measured after 2 mins by Ellman's method.
Series [1] can be described thus: Metal chelating activity of the compound assessed as formation of Cu2+-compound complex at 50 uM after 30 mins by UV-vis spectrometry. The series is classed as physicochemical. The conditions noted are these: 0.5 h. The essentials:
(§1)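 UV absorption scan from 200 to 600 nm of compound in methanol, alone or with CuCl2 or FeSO4. Read after 30 min at room temperature, with compound and metal each at 50 μM final.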

Series [2] in a line: Metal chelating activity of the compound assessed as formation of Fe2+-compound complex at 50 uM after 30 mins by UV-vis spectrometry. The following applies: 0.5 h. The series is classed as physicochemical. The essentials: as §1
Series [3] in a line: Metal chelating activity of the compound assessed as reduction of Cu2+-induced amyloid beta (1 to 42) (unknown origin) aggregation at 50 uM after 24 hrs by thioflavin-T-based fluorescence assay relative to control. In kind it is physicochemical. An outline of the steps: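 Aβ1–42 was HFIP-treated, dried, and held as DMSO stock. Diluted in […] (pH 6.6) with […]; 25 μM peptide incubated with or without 25 μM Cu2+ and 50 μM compound, 37 °C, 24 h.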

A short description of series [4]: Metal chelating activity of the compound assessed as reduction of Cu2+-induced amyloid beta (1 to 42) (unknown origin) aggregation at 50 uM after 24 hrs by transmission electron microscopic analysis. The series is classed as physicochemical. The essentials: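 Aβ1–42 diluted in 20 mM phosphate buffer (pH 7.4) at 4 °C. Preincubated 2 min with Cu2+ (Aβ and Cu2+ each 25 μM final), then incubated 24 h at 37 °C with or without compound at 50 μM. Samples placed on carbon-coated grids for 2 min at room temperature, stained 2 min with 1% uranyl acetate, and imaged by TEM.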

Series [5] can be described thus: Metal chelating activity of the compound assessed as reduction of Cu2+-amyloid beta (1 to 42)-complex induced H2O2 production from ascorbate at 800 nM after 30 mins by HRP/Amplex Red assay relative to control. In kind it is physicochemical. On the set-up: scale not given: the % may be the effect or the level left. The following applies: 0.5 h, 0.8 µM. An outline of the steps: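 Per well, in phosphate buffer (100 μL): CuCl2 400 nM, Aβ 200 nM, chelator 800 nM (1% v/v DMSO) and sodium ascorbate 10 mM, held 30 min at room temperature. Working solution with Amplex Red and HRP then added for another 30 min at room temperature. Fluorescence ex/em 530/590 nm. At least three measurements.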

Series [6] in a line: Cytotoxicity against HEK293 cells assessed as cell viability at 0.1 uM after 48 hrs by MTT assay relative to control. In kind it is cell-based. The conditions noted are these: human, read-out: Activity. The essentials: (§2)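 HEK 293 cells grown in DMEM with 10% FBS and 1% penicillin–streptomycin at 37 °C, 5% CO2. Seeded at 5000 cells/well and cultured 24 h, then exposed 48 h to compound (DMSO stock diluted in complete medium; 0.1–100 μM final), in triplicate. MTT added for 4 h, formazan dissolved in DMSO, absorbance read at 570 nm against 630 nm reference. Mean ± SEM of 3 independent experiments.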
In general terms: Tetrazolium assays rely on reduction of a dye to a coloured formazan, in cell work by metabolically active cells.

Series [7] is described as follows: Cytotoxicity against HEK293 cells assessed as cell viability at 1 uM after 48 hrs by MTT assay relative to control. In kind it is cell-based. The following applies: human, read-out: Activity. An outline of the steps: as §2
The nature of series [8]: Cytotoxicity against HEK293 cells assessed as cell viability at 10 uM after 48 hrs by MTT assay relative to control. The series is classed as cell-based. The conditions noted are these: human, read-out: Activity. An outline of the steps: as §2
Series [9] can be described thus: Cytotoxicity against HEK293 cells assessed as cell viability at 25 uM after 48 hrs by MTT assay relative to control. The series is classed as cell-based. The following applies: human, read-out: Activity. An outline of the steps: as §2
Series [10] can be described thus: Cytotoxicity against HEK293 cells assessed as cell viability at 50 uM after 48 hrs by MTT assay relative to control. In kind it is cell-based. The conditions noted are these: human, read-out: Activity. The essentials:
as §2

A short description of series [11]: Cytotoxicity against HEK293 cells assessed as cell viability at 100 uM after 48 hrs by MTT assay relative to control. The conditions noted are these: human, read-out: Activity. In kind it is cell-based. The essentials:
as §2

For a further series, the system named is HEK293. Briefly: Cytotoxicity against HEK293 cells assessed as cell viability at 0.1 to 100 uM after 48 hrs by MTT assay relative to control. The series is classed as cell-based. The conditions noted are these: human, hek293, 48 h. The essentials:
as §2

Series [12] concerns the target Amyloid-beta precursor protein (Homo sapiens) (UniProt P05067). The conditions noted are these: at 25 µM.

Cholinesterase, sequence (P81908 whole entry): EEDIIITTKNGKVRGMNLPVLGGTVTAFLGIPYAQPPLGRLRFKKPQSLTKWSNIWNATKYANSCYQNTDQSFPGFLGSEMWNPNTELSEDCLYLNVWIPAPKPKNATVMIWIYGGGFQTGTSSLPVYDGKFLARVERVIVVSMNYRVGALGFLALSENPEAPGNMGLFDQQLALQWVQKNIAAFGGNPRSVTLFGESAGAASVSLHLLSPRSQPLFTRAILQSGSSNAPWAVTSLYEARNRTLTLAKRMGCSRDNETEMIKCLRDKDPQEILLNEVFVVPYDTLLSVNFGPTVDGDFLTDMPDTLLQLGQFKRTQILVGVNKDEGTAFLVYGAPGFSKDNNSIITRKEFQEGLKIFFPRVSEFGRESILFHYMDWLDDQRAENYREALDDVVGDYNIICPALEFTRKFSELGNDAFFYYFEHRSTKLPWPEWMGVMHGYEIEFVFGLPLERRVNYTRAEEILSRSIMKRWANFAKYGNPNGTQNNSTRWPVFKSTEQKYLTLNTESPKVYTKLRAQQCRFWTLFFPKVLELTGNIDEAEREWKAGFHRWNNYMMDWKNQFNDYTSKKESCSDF
Amyloid-beta precursor protein (Homo sapiens), sequence (P05067 whole entry): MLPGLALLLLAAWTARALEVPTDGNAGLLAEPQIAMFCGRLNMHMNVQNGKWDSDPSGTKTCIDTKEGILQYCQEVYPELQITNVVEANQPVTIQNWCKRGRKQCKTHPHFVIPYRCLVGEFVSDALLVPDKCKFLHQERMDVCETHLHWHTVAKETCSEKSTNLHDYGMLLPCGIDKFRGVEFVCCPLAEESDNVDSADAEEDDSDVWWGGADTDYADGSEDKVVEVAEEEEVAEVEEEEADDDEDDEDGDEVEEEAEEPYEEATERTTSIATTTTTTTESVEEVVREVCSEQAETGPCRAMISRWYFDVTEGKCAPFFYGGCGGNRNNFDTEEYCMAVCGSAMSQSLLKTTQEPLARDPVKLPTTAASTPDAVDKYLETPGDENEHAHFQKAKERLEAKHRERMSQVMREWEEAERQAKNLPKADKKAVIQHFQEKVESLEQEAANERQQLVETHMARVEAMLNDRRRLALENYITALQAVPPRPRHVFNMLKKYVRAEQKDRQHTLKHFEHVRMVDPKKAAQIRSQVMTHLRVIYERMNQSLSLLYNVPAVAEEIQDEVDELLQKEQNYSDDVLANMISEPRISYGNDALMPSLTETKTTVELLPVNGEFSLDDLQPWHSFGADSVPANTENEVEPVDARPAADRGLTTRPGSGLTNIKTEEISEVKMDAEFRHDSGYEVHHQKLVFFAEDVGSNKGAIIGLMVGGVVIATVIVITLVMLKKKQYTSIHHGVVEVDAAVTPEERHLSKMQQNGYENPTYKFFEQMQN
Acetylcholinesterase, sequence (O42275 whole entry): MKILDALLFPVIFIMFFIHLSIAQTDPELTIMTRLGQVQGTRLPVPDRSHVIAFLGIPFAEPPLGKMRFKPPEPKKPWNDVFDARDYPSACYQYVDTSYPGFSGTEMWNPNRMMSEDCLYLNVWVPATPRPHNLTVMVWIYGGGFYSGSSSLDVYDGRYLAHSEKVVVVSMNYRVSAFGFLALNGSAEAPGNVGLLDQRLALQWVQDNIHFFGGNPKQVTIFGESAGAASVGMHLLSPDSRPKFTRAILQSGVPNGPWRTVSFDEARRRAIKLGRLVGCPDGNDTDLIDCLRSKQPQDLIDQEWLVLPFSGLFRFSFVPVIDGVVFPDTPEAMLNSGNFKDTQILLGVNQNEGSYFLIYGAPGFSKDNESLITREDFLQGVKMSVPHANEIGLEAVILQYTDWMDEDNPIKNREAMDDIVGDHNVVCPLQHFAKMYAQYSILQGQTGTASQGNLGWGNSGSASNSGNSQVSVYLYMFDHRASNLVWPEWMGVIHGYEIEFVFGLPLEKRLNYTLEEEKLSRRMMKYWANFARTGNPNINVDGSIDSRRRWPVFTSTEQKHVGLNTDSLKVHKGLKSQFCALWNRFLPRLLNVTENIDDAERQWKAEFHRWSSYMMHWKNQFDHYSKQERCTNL

Take `COc1cc(/C=C/C(=O)SSC(=O)/C=C/c2ccc(O)c(OC)c2)ccc1O`: the results for the half-maximal inhibitory concentration (IC50) against Cholinesterase and against Acetylcholinesterase were 12.9 µM and 0.121 µM, respectively. The Activity result in series [1] is on record as “Active”; in [2] it was “Active”; in [5], 62%; in the series with HEK293, “Dose-dependent effect”. The figures for the “inhibition (INH)” value in series [3] and in series [4] were 78.5% and “Active”, respectively. Besides, in series [6], the viability at 48 h, 0.1 µM was found to be 97.3%. Besides, in [7], the viability at 48 h, 1 µM is 96.5%. Further, the viability at 48 h, 10 µM in [8] came to 94.4%. For the same compound, in [9], the viability at 48 h, 25 µM was 92.3%. The viability at 48 h, 50 µM in series [10] amounted to 90.1%. In addition, the viability at 48 h, 100 µM in [11] is 80.9%. In [12], this compound showed an inhibition of 71.4%.

Take `Clc1cccc(/C=C/CSSC/C=C/c2cccc(Cl)c2)c1`: the 50% inhibitory concentration (IC50) against Cholinesterase was over 100 µM; at Acetylcholinesterase, 44.2 µM. Further, in [12], the inhibition stood at 52.4%.

For `COc1ccc(/C=C/C(=O)SSC(=O)/C=C/c2ccc(OC)c(OC)c2)cc1OC`, the IC50 against Cholinesterase is 13.6 µM; at Acetylcholinesterase, 0.056 µM. Also, the Activity result in series [1] is recorded as “Active”; in [2], “Active”; in series [5], 72%; with HEK293, “Dose-dependent effect”. Besides, the “inhibition (INH)” value in series [3] was 80.9%; in series [4], “Active”. In series [6], the viability at 48 h, 0.1 µM came out at 98.9%. Further, the viability at 48 h, 1 µM in series [7] amounted to 96.1%. Moreover, the viability at 48 h, 10 µM in series [8] is 95.4%. Besides, the viability at 48 h, 25 µM in series [9] is 95.7%. For the same compound, the viability at 48 h, 50 µM in series [10] was 92.8%. The viability at 48 h, 100 µM in series [11] came to 88.6%. The compound further displayed an inhibition in series [12] of 74.2%.

Turning to `Clc1ccc(/C=C/CSSC/C=C/c2ccc(Cl)cc2)cc1`, the IC50 against Cholinesterase was determined as 94.2 µM; against Acetylcholinesterase, 37 µM. Besides, in [12], the inhibition stood at 48.2%.

For the compound `O=C(/C=C/c1cccc(Br)c1)SSC(=O)/C=C/c1cccc(Br)c1`, the IC50 on Cholinesterase amounted to 38.7 µM; against Acetylcholinesterase, 0.54 µM. The same compound returned an inhibition in series [12] of 68.7%.

On to `COc1ccc(/C=C/CSSC/C=C/c2ccc(OC)c(OC)c2)cc1OC`, for which the IC50 at Cholinesterase was 55.2 µM; against Acetylcholinesterase, 1.1 µM. In series [12], this compound registered an inhibition of 61.2%.

For `Fc1cccc(/C=C/CSSC/C=C/c2cccc(F)c2)c1`, the half-maximal inhibitory concentration (IC50) at Cholinesterase is over 100 µM; against Acetylcholinesterase, 53.2 µM. For the same compound, in series [12], the inhibition was 44.2%.

Turning to `COc1ccc(/C=C/CSSC/C=C/c2ccc(OC)cc2)cc1`, the IC50 at Cholinesterase amounted to 59.5 µM; against Acetylcholinesterase, 8.29 µM. In series [12], this compound displayed an inhibition of 58.5%.

In the case of `COc1ccc(/C=C/C(=O)SSC(=O)/C=C/c2ccc(OC)cc2)cc1`, the figures for the IC50 on Cholinesterase and on Acetylcholinesterase were 16 µM and 0.22 µM, respectively. Moreover, in [12], the inhibition amounted to 63.5%.

Consider `Clc1cc(Cl)cc(/C=C/CSSC/C=C/c2cc(Cl)cc(Cl)c2)c1`, for which the values for the half-inhibitory concentration (IC50) on Cholinesterase and against Acetylcholinesterase were over 100 µM and 64.6 µM, respectively. The compound also registered an inhibition in series [12] of 47.5%.

Take `Oc1ccc(/C=C/CSSC/C=C/c2ccc(O)cc2)cc1`: the half-maximal inhibitory concentration (IC50) worked out at 63 µM on Cholinesterase and 12.3 µM on Acetylcholinesterase. In series [12], this compound displayed an inhibition of 53%.

On to `O=C(/C=C/c1ccc(Br)cc1)SSC(=O)/C=C/c1ccc(Br)cc1`, for which the half-maximal inhibitory concentration (IC50) at Cholinesterase stood at 37.2 µM; against Acetylcholinesterase, 0.34 µM. The inhibition in series [12] turned out to be 52.2%.

As to `Fc1ccccc1/C=C/CSSC/C=C/c1ccccc1F`, the results for the IC50 on Cholinesterase and against Acetylcholinesterase were over 100 µM and 48.7 µM, respectively. This compound yielded an inhibition in series [12] of 33.5%.

Consider `Brc1ccc(/C=C/CSSC/C=C/c2ccc(Br)cc2)cc1`, for which the figures for the IC50 on Cholinesterase and against Acetylcholinesterase were 72.5 µM and 20.9 µM, respectively. In series [12], this compound came in with an inhibition of 37.5%.

As to `O=C(O)CN(CCN(CC(=O)O)CC(=O)O)CC(=O)O` [EDETIC ACID], the Activity in series [5] is recorded as over 80%.

With `COc1cc(/C=C/C(=O)CC(=O)/C=C/c2ccc(O)c(OC)c2)ccc1O` [CURCUMIN], in series [3], the “inhibition (INH)” value is recorded as 65.9%.

With `Brc1cccc(/C=C/CSSC/C=C/c2cccc(Br)c2)c1`, the concentration for half-maximal inhibition (IC50) is 75.4 µM against Cholinesterase and 23.7 µM at Acetylcholinesterase. Moreover, the inhibition in series [12] was 39.4%.

For the compound `O=C(/C=C/c1ccc(F)cc1)SSC(=O)/C=C/c1ccc(F)cc1`, the 50% inhibitory concentration (IC50) turned out to be 32.4 µM at Cholinesterase and 0.45 µM against Acetylcholinesterase. The compound also showed an inhibition in series [12] of 62.4%.

With `COc1ccc(/C=C/C(=O)SSC(=O)/C=C/c2ccc(OC)cc2OC)c(OC)c1`, the IC50 against Cholinesterase is 14.9 µM; at Acetylcholinesterase it was 0.142 µM. This compound came in with an inhibition in series [12] of 69%.

`O=C(/C=C/c1ccc(Cl)cc1)SSC(=O)/C=C/c1ccc(Cl)cc1`: the 50% inhibitory concentration (IC50) on Cholinesterase was 35.6 µM; on Acetylcholinesterase, 0.51 µM. In series [12], the inhibition was determined as 65.6%.

With `COc1cc(/C=C/CSSC/C=C/c2ccc(O)c(OC)c2)ccc1O`, the IC50 against Cholinesterase was determined as 57.9 µM; on Acetylcholinesterase it was 1.45 µM. The inhibition in [12] came out at 66.9%.

With `O=C(/C=C/c1ccc(O)cc1)SSC(=O)/C=C/c1ccc(O)cc1`, the figures for the IC50 against Cholinesterase and at Acetylcholinesterase were 24.5 µM and 0.21 µM, respectively. The compound further gave an inhibition in [12] of 66.4%.

For the compound `Fc1cccc(F)c1/C=C/CSSC/C=C/c1c(F)cccc1F`, the IC50 against Cholinesterase was over 100 µM; against Acetylcholinesterase, 42.3 µM. The inhibition in series [12] is 39.5%.

Broadly, the IC50 is the point on the concentration scale where inhibition reaches its midpoint. As usually defined, the inhibition is the share of the control response that was lost under treatment.
